Test results as given in publication PMC5933005 (Dalton Transactions (Cambridge, England : 2003), 2018).
Like-named read-outs stand apart in the source and are kept apart here.

Experiments:
[1] = Biotransformation / kinetic inertness in whole human blood by RP-ICP-MS; type: in vitro ADME; settings: 37 °C; for stability of parent compound in whole human blood: 24 h incubation; for platinum(II) metabolites detected in whole human blood: after 24 h incubation
Summary of the method: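 Fresh human blood spiked with test compound was extracted in one of two ways: ice-cold acetonitrile with vortexing, sonication and centrifugation, or 0.1% formic acid, dry-ice freeze/sonication thaw, then 25% TCA precipitation. Supernatants were 0.45 μm filtered, diluted 1:5 in 50 mM ammonium formate (pH 6.0) and held at 4 °C. Species were separated by C18 RP-ICP-MS in triplicate, with a platinum(IV) reference QC for normalisation. Half-life came from a first-order fit.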

[2] = system: SW480 (colon carcinoma) cells; settings: 2 h exposure; cited from earlier work
[3] = type: in vitro ADME, human; settings: for proportion of platinum found in blood cells: after 2 h, ~10 μM in whole human blood, 37 °C
Summary of the method: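 Fresh heparinised human whole blood was spiked from a 1 mM aqueous stock to a final ~10 μM and incubated at 37 °C for 0, 0.5, 1, 2 and 24 h. It was centrifuged for 10 min at 2000 rcf in a 4 °C rotor. Plasma and cell fractions were microwave-digested in 25% nitric acid at 200 °C, and Pt was measured by ICP-MS. Values were normalised to haematocrit (47%) and fraction density, and the rate constant came from an exponential fit.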

[4] = system: murine colon cancer model CT-26; settings: i.p. and p.o. administration; cited from earlier work
[5] = system: leukemia L1210 mouse model; settings: cited from earlier work
[6] = whole human blood in vitro; cited from earlier work
[7] = 15 min after oral administration; cited from earlier work
[8] = kinetic model, exponential kinetics, whole human blood

## O=C1[O][Pt]2([OH])([OH])([NH]C3CCCCC3[NH]2)[O]C1=O [Complex 1, (OC-6-33)-dihydroxido(1R,2R-diaminocyclohexane)oxalatoplatinum(IV)]
[1]; 10 μM, RP-ICP-MS
  stability of parent compound in whole human blood: remain stable over 24 hours

## CC(=O)[O][Pt]1([NH2])([NH2])([O]C(C)=O)[O]C(=O)C2(CCC2)C(=O)[O]1 [Complex 3, (OC-6-33)-diacetatodiammine(1,1-cyclobutanedicarboxylato)-platinum(IV)]
[1]; 10 μM, RP-ICP-MS
  stability of parent compound in whole human blood: remain stable over 24 hours

## CC[NH][Pt]([Cl])([Cl])([NH]CC)([O]C(=O)CCC(=O)OCC)[O]C(=O)CCC(=O)OCC [Complex 4, (OC-6-33)-dichloridobis((4-ethoxy)-4-oxobutanoato)bis(ethylamine)platinum(IV)]
[2]
  platinum accumulation in SW480 cells: high platinum accumulation
[3]
  proportion of platinum found in blood cells: around 60%
[3]; listed as Compound 4
  proportion of platinum found in blood cells: 60%
[3]; [8]
  drug-related platinum inside blood cells in equilibrium: 59.7 ± 0.9%
  first-order rate constant of accumulation in blood cells: 1.2 ± 0.1 h⁻¹
[3]; time point 0, ~10 μM in whole human blood
  proportion of platinum in red blood cells: 30%
[4]
  anticancer activity in CT-26 model: showed anticancer activity
[1]; 10 μM, RP-ICP-MS
  stability of parent compound in whole human blood: could not be detected any more after 24 hours
  platinum(II) metabolites detected in whole human blood: no notable amounts of hydrophilic platinum(II)-metabolites were detected
[1]; first-order kinetic model, whole human blood
  half-life in blood: 45.4 ± 3.3 min
[5]
  efficacy in L1210 model: efficacy

## CC(=O)[O][Pt]([NH2])([Cl])([Cl])([NH]C1CCCCC1)[O]C(C)=O [satraplatin]
[6]
  half-life for the disappearance of the parent compound: 6.3 min
[7]
  detection of parent compound in patient's plasma ultrafiltrate: could not be detected any more
  number of platinum-containing species in patient's plasma ultrafiltrate: seven

## (OC-6-33)-diacetato(1R,2R-diaminocyclohexane)oxalatoplatinum(IV) [Complex 2]
[1]; 10 μM, RP-ICP-MS
  platinum(II) metabolites detected in whole human blood: a significant amount of oxaliplatin could be detected
[1]; over 6 hours incubation, 10 μM, RP-ICP-MS
  species observed in whole human blood: only the intact complex was observed
